# Hits are enriched below; roughly 4.1% of the tested compounds scored in any of these assays.
# TAG inh: inhibitors of triacylglycerol accumulation, primary screen, cell-based, uHTS, fluorescence, H9c2; inhibition, % at 12.5 µM; hit rate 0.66% among 230,000; H9c2 cells, Nile Red lipid (TAG) fluorescence; cells loaded with 200 µM oleic acid; AID 651582, 2012;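 active means pattern-corrected inhibition of lipid staining of at least 50% with the nuclear-stain viability signal not falling by more than 50%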;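 further: 0% = DMSO wells and 100% = triacsin C control wells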
# Efflux pump mplx: inhibitors of Candida efflux pumps in yeast, primary screen, S. cerevisiae, Nile Red, multiplex | S. cerevisiae Candida pump triplex | inhibition, % at 10 µM | hit rate 0.44% among 330,000;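 active means plate passing quality check with inhibition over a set limit, or well fluorescence over plate mean plus 4 SD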;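 further: Nile Red retained in pooled yeast measured as flow cytometry median fluorescence; 0% = buffer negative control and 100% = Enniatin B positive control; higher means more Nile Red kept so more efflux inhibition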
# TbMetRS inhib: T. brucei MetRS inhibitors, primary screen, biochemical, luminescence; methionyl-tRNA synthetase (Trypanosoma brucei brucei); purified T. brucei MetRS, ATP depletion, Kinase-Glo luminescence; inhibition, % at 11.9 µM; hit rate 0.4% among 360,000; AID 624268, 2012;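 active means inhibition above a per-plate cutoff of the control wells' mean inhibition plus 3 SD, cut at about 5.5% in these data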;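 further: 0% = DMSO wells median and 100% = median of wells with control inhibitor compound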
#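 Material: T. brucei methionyl-tRNA synthetase, purified; reagent: substrates ATP, L-methionine and bulk Escherichia coli tRNA; dosing: 11.9 µM single point; timing: 15 min plus 2 h at 25 °C; detection: luminescence of leftover ATP; evaluation: % inhibition; control set: DMSO-only wells as low control; replicates: singlicate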
# SMARCA2 activ: SMARCA2 (BRM) function activators, primary screen, cell-based, luminescence, high throughput | AID 652017, 2013 | hit rate 1% among 370,000 | activation, % at 9.1 µM | MG213 cells, MMTV-luciferase reporter, dexamethasone, overnight; in the data active means activation above about 7.8%;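 further: 0% = vehicle wells and 100% = reference activator wells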
# AHR act: AHR activators, primary screen, cell-based, luminescence, luciferase reporter, human; Aryl hydrocarbon receptor (Homo sapiens), P35869; AHR-responsive luciferase reporter cells; activation, % at 5 µM; hit rate 2.5% among 320,000; AID 2796, 2010; in the data active means activation above about 47%;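 further: 0% = vehicle wells and 100% = reference agonist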
# Target sequence (P35869 whole entry, looked up): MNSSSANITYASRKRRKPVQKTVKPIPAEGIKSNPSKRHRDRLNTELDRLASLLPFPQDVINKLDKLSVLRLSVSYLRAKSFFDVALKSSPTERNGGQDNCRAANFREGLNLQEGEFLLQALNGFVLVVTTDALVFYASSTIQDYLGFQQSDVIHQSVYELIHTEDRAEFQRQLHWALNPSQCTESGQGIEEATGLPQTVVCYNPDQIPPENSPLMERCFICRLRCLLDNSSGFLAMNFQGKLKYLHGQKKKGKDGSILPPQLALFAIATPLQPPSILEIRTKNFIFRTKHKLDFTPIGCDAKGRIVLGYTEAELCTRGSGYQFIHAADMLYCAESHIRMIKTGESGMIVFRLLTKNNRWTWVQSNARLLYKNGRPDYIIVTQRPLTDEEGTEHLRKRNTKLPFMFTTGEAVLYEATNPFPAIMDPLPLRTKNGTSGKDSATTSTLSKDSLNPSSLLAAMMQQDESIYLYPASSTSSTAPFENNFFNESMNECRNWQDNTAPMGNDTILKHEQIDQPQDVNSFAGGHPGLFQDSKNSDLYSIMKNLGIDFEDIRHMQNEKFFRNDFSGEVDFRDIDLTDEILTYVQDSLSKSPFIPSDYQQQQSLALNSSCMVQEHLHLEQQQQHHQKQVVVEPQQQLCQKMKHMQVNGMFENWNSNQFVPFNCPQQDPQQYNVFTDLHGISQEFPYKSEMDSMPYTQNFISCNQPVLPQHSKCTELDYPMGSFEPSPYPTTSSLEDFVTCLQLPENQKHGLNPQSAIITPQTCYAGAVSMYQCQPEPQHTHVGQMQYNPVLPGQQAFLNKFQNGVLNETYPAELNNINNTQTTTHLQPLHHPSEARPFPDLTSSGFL
# SMARCA2 conf: SMARCA2 (BRM) function activators, confirmation, cell-based, luminescence, triplicate; shares compounds with SMARCA2 activ; MG213 cells, MMTV-luciferase with dexamethasone, overnight; MG213 cells expressing E1A, Rb sequestered; DMSO wells 0%, reference activator 100%; activation, % at 9.1 µM; hit rate 30% among 3,500; AID 652260, 2013;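 active means activation above its plate's cutoff, the mean activation of tested wells plus 3 SD, cut at about 7.9% in these data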
# VP16 Luc act: GAL4-VP16 luciferase reporter activation, counter-screen for SMARCA2 (BRM) activator project, cell-based, pG5luc, luminescence, high throughput; shares compounds with SMARCA2 activ; HEK293 GAL4-VP16 pG5luc reporter; scaled: DMSO wells 0%, SAHA wells 100%; activation, % at 9.1 µM; hit rate 41% among 3,500; AID 686939, 2013;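 active means activation above the solvent-only control well mean plus 3 SD, averaged across control plates, cut at about 5.2% in these data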
# Active calls of the source: *; · = no result shown.
SMILES,TAG inh,Efflux pump mplx,TbMetRS inhib,SMARCA2 activ,AHR act,SMARCA2 conf,VP16 Luc act
COc1ccc(/C=C/c2noc(-c3ccccc3O)n2)cc1,·,-0.2,0.5,8.6*,5.8,6.7,7.0*
COc1ccccc1Oc1ccccc1[N+](=O)[O-],4.4,0.0,0.2,10.0*,0.5,-0.2,2.8
O=C(Cn1cc(/C=C\[N+](=O)[O-])c2ccccc21)Nc1ccccc1,-13.4,0.2,3.1,17.0*,16.6,10.0*,0.8
O=C(O)/C=C/C(=O)c1ccc2c(c1)CCc1ccccc1-2,8.1,-0.1,-0.1,10.9*,7.4,6.9,6.5*
Cc1nn(-c2ccccc2)c(N)c1-c1ccccc1,-4.0,-0.1,-0.9,10.8*,3.2,8.2*,11.9*
Brc1ccccc1OCCCCCN1CCOCC1,-11.9,0.0,1.6,10.0*,5.2,0.8,4.7
COc1ccc(N2C(N)=C(C#N)C(c3cccnc3)C3=C2CC(C)(C)CC3=O)cc1 (stereo not drawn),-177.1,0.0,-0.6,0.0,1.1,·,·
O=C(CSc1nnc(-c2cccs2)n1Cc1ccco1)Nc1ccc(Oc2ccccc2)cc1,·,·,·,1.4,·,·,·
C[C@@H]1ON(C)[C@H]2C[C@H]3c4cc(-c5cccc(Cl)c5)ccc4CCN3C[C@@H]12,·,·,·,-0.6,·,·,·
Cc1ccc(NC(=S)N=Nc2c(O)[nH]c3ccccc23)cc1,16.3,0.1,-0.2,6.6,-5.1,·,·
CCN(CC)C(=O)CC[C@@H]1CC[C@]2(CCCN(Cc3ccc(Br)cc3)C2)O1,·,·,·,-1.2,·,·,·
O=C(NCc1ccccn1)c1nnc(Cc2ccc(Cl)cc2)o1,-2.5,-0.1,0.4,9.6*,2.1,1.3,0.7
COc1ccc(C(=O)Nc2cccc(-c3cnc4ccccc4n3)c2)cc1,4.7,0.1,-0.4,8.4*,2.9,-2.7,3.5
O=C(NC1CCC1)C1CCC(=O)N(Cc2cccc(F)c2)C1 (stereo not drawn),6.1,0.0,-0.8,-2.2,·,·,·
O=S1(=O)c2ccc(Br)cc2OC[C@H](Cc2ccccc2)N1Cc1cn(CCC2OCCO2)nn1,·,·,·,-1.2,·,·,·
O=C(CC1C(=O)CCCC1=O)c1ccccc1,17.8,-0.1,-0.9,8.6*,-1.3,8.1*,1.6
CCOc1ccccc1OCCn1nnc2ccccc21,0.4,0.0,-0.2,-2.6,9.1,·,·
Cc1cc2nc(/C=C/c3cccnc3)[nH]c2cc1C,·,0.1,-0.6,8.7*,·,16.0*,26.7*
CCN(C[C@H]1N[C@@](Cc2ccccc2)(C(=O)OC)[C@H]2C(=O)N(Cc3ccccc3)C(=O)[C@@H]12)C(=O)NC(C)C,-0.4,-0.2,-0.1,9.2*,-0.2,-4.2,1.3
CN1C(=O)c2cc(NC(=O)Nc3ccccc3F)ccc2OC[C@H]2O[C@@H](CC(=O)NCc3ccc(-c4ccccc4)cc3)CC[C@@H]21,·,·,·,-3.1,·,·,·
CCOC(=O)NC(=S)Nc1cccc(C)n1,-2.2,·,0.1,-2.5,·,·,·
Fc1ccccc1-n1cc(-c2ccccc2)[nH]c1=S,13.9,0.2,0.7,3.6,35.8,·,·
CC(Cc1ccccc1)Nc1ncnc2c1ncn2C1OC(CO)C(O)C1O (stereo not drawn),10.6,0.0,-0.2,2.6,-2.6,·,·
CCOC(=O)Cc1c(C)nc2c(-c3ccccc3)c(C)nn2c1C,-0.4,0.0,0.1,11.8*,0.1,2.0,0.6
Cc1ccc(-c2nn3c(C)nnc3c3ccccc23)cc1S(=O)(=O)NCCO,·,-0.1,-0.2,-3.0,-0.2,·,·
CC(C)C(=O)Nc1ccc(C(=O)N/N=C/c2cc(Br)cc(Br)c2O)cc1,·,0.1,0.1,10.8*,5.4,-2.5,-1.3
COc1ccc(Cc2nc3ccc(C(=O)NCc4cc(C)no4)cc3o2)cc1,5.8,0.0,-0.3,10.2*,14.6,1.9,5.7*
COC(=O)C1CN(Cc2ccccc2)CCS(=O)(=O)N1Cc1ccccc1 (stereo not drawn),·,·,·,4.0,·,·,·

# Screening data: PubChem BioAssay, several laboratories
